Assay [1] has as its target T1, Bromodomain-containing protein 4 (Homo sapiens, UniProt O60885). As to the kind of experiment: Binding affinity to human recombinant His6-tagged BRD4 bromodomain 1 (N44 to E168 residues) expressed in Escherichia coli BL21 (DE3) cells assessed as change in melting temperature at 200 uM incubated for 30 mins by SYPRO orange dye based thermal shift assay. Summed up: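 Thermal shift assay measuring change in melting temperature of each isolated bromodomain module in the presence of compound versus without.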

Assay [2] addresses T1, Bromodomain-containing protein 4. Nature of the assay: Inhibition of HYSGRGK(Ac)GGK(Ac)GLGK(Ac)GGAK(Ac)RHRK(Biotin)-OH binding to recombinant human His6-tagged BRD4 bromodomain 1 (N44 to E168 residues) expressed in Escherichia coli BL21 (DE3) cells measured after 2 hrs by Alphascreen assay.
In another assay the test system is VCaP. As to the kind of experiment: cells. The following applies: Homo sapiens, 144 h, read-out: INH.
The test system of the next assay is LNCaP C4-2B. As to the kind of experiment: Antiproliferative activity against AR-positive human C4-2B cells assessed as reduction in cell viability incubated for 96 hrs by cell-titer glo assay. The assay is classed as functional, cell-based. Summed up: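 Prostate cancer cells treated across a concentration range; viability read by CellTiter-Glo luminescence; experiments in triplicate; IC50 derived from the dose–response curves.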

Assay [3] has as its target T1, Bromodomain-containing protein 4. Nature of the assay: Inhibition of BRD4 bromodomain 1 (unknown origin) by fluorescence polarization assay.

Results on 47 compounds are retold here after ChEMBL document CHEMBL4765238, “Structure-Based Discovery and Optimization of Benzo[ d]isoxazole Derivatives as Potent and Selective BET Inhibitors for Potential Treatment of Castration-Resistant Prostate Cancer (CRPC)” (J Med Chem, 2018).

Regarding `COc1ccc(Cl)cc1S(=O)(=O)Nc1cc2c(C)noc2cc1C`, the ΔTm in assay [1] was found to be 6.5 °C. For the same compound, the IC50 in assay [2] turned out to be 1.05 µM.

For `COCCn1c(-c2cc(Br)c3onc(C)c3c2)nc2ccc(N3CCOCC3)cc21`, in assay [1], the ΔTm worked out at 4.5 °C. Also, the IC50 in assay [2] is greater than 20 µM. The corresponding values for `COc1ccc(Br)cc1S(=O)(=O)Nc1cc2c(C)noc2cc1OCC(=O)NCCNC(C)=O` are 5.4 °C and 0.75 µM. Turning to `COCCn1c(-c2ccc3onc(C)c3c2)nc2ccc(N3CCOCC3)cc21`, the ΔTm in assay [1] was 5 °C. In addition, the IC50 in assay [2] stood at 4.42 µM. With `Cc1cc2onc(C)c2cc1NS(=O)(=O)c1ccccc1C(=O)O`, the shift in melting temperature (ΔTm) in assay [1] was found to be 3.8 °C. Moreover, the IC50 in assay [2] was 5.81 µM. For the compound `COc1cc2onc(C)c2cc1NS(=O)(=O)c1cc(Cl)ccc1Cl`, in assay [1], the ΔTm amounted to 7.3 °C. Moreover, the IC50 in assay [2] was found to be 0.44 µM.

With `CCCCS(=O)(=O)Nc1cc2c(C)noc2cc1C`, the ΔTm in assay [1] worked out at 5 °C. Further, the IC50 in assay [2] was 2.55 µM. Regarding `Cc1noc2ccc(-c3nc4ccc(N5CCOCC5)cc4n3CC3CC3)cc12`, in assay [1], the ΔTm was determined as 6.5 °C. Besides, the IC50 in assay [2] was 1.41 µM. As to `CCCOc1cc2onc(C)c2cc1NS(=O)(=O)c1cc(Br)ccc1OC`, in assay [1], the ΔTm was found to be 6 °C. Also, in assay [2], the IC50 is 0.42 µM. `Cc1cc2onc(C)c2cc1NS(=O)(=O)c1cccc(Cl)c1Cl`: the shift in melting temperature (ΔTm) in assay [1] came to 4 °C. For the same compound, the IC50 in assay [2] is 3.55 µM. For `COc1cc2onc(C)c2cc1NS(=O)(=O)c1cc(C)ccc1OC`, the ΔTm in assay [1] came to 7.8 °C. For the same compound, the half-maximal inhibitory concentration (IC50) in assay [2] came to 0.47 µM.

Take `CNC(=O)c1ccc(N2C(=S)N(c3ccc(C#N)c(C(F)(F)F)c3)C(=O)C2(C)C)cc1F` [ENZALUTAMIDE]: the inhibition at 33 µM in the assay with VCaP is 50%. Also, in the assay with LNCaP C4-2B, the IC50 was 18 µM. As for `CCNC(=O)COc1cc2onc(C)c2cc1NS(=O)(=O)c1cc(Br)ccc1OC`, in assay [1], the shift in melting temperature (ΔTm) is 5.1 °C. In assay [2], the concentration for half-maximal inhibition (IC50) amounted to 1.6 µM. Regarding `CCCCn1c(-c2ccc3onc(C)c3c2)nc2ccc(N3CCOCC3)cc21`, the ΔTm in assay [1] came to 5.9 °C. In addition, the IC50 in assay [2] was 1.16 µM.

`CCCCn1c(-c2cc(Br)c3onc(C)c3c2)nc2ccc(N3CCOCC3)cc21`: the ΔTm in assay [1] was 7.2 °C. Besides, the IC50 in assay [2] was 0.52 µM. For the compound `COc1ccc(Br)cc1S(=O)(=O)Nc1cc2c(C)noc2cc1OCC(=O)O`, the ΔTm in assay [1] stood at 6.2 °C. Also, the half-maximal inhibitory concentration (IC50) in assay [2] was 0.58 µM.

Turning to `Cc1cc2onc(C)c2cc1NS(=O)(=O)c1ccc(Cl)cc1`, the ΔTm in assay [1] was determined as 1 °C. The IC50 in assay [2] is greater than 20 µM. The corresponding values for `COc1ccc(OC)c(S(=O)(=O)Nc2cc3c(C)noc3cc2C)c1` are 2 °C and 10.7 µM. For the compound `CCOc1cc2onc(C)c2cc1NS(=O)(=O)c1cc(Br)ccc1OC`, the ΔTm in assay [1] is 9.2 °C. In addition, the concentration for half-maximal inhibition (IC50) in assay [2] came out at 0.15 µM. The corresponding values for `COc1cc2onc(C)c2cc1NS(=O)(=O)c1cc(Cl)ccc1OC` are 8.7 °C and 0.16 µM. The corresponding values for `Cc1cc2onc(C)c2cc1NS(=O)(=O)c1ccccc1Cl` are 5.2 °C and 1.59 µM. Regarding `COc1cc2onc(C)c2cc1NS(=O)(=O)c1ccccc1Cl`, the ΔTm in assay [1] worked out at 7.8 °C. Also, in assay [2], the half-inhibitory concentration (IC50) amounted to 0.22 µM. Turning to `Cc1noc2ccc(-c3nc4ccc(N5CCOCC5)cc4n3CC3CCCCC3)cc12`, the ΔTm in assay [1] is 5.4 °C. The IC50 in assay [2] was 0.18 µM.

For the compound `CCCn1c(-c2cc(Br)c3onc(C)c3c2)nc2ccc(N3CCOCC3)cc21`, in assay [1], the ΔTm was determined as 6.2 °C. Further, the IC50 in assay [2] is 1.8 µM. For the compound `Cc1cc2onc(C)c2cc1NS(=O)(=O)c1c(Cl)cccc1Cl`, the shift in melting temperature (ΔTm) in assay [1] is 1.1 °C. In addition, the IC50 in assay [2] was greater than 20 µM. The corresponding values for `Cc1cc2onc(C)c2cc1NS(=O)(=O)c1ccc([N+](=O)[O-])cc1` are 0.5 °C and greater than 20 µM.

Turning to `COc1ccc(Br)cc1S(=O)(=O)Nc1cc2c(C)noc2cc1C`, the shift in melting temperature (ΔTm) in assay [1] was determined as 7.5 °C. Besides, the IC50 in assay [2] turned out to be 0.62 µM. For `Cc1cc2onc(C)c2cc1NS(=O)(=O)C1CCCC1`, the ΔTm in assay [1] is 5 °C. Also, the IC50 in assay [2] worked out at 3.05 µM. The corresponding values for `Cc1noc2ccc(-c3nc4ccc(N5CCOCC5)cc4n3Cc3ccccc3)cc12` are 6 °C and 1.67 µM. With `COc1ccc(S(=O)(=O)Nc2cc3c(C)noc3cc2C)cc1`, in assay [1], the ΔTm is 1.5 °C. Moreover, in assay [2], the 50% inhibitory concentration (IC50) is greater than 20 µM.

In the case of `CCC(C)n1c(-c2ccc3onc(C)c3c2)nc2ccc(N3CCOCC3)cc21` (stereo not drawn), in assay [1], the ΔTm is 4.8 °C. In assay [2], the IC50 stood at 3.62 µM. Consider `Cc1cc2onc(C)c2cc1NS(=O)(=O)c1ccccc1`, for which the ΔTm in assay [1] was 2 °C. Besides, the concentration for half-maximal inhibition (IC50) in assay [2] turned out to be 4.96 µM. As to `COc1ccc(Br)cc1S(=O)(=O)Nc1cc2c(C)noc2cc1O`, in assay [1], the ΔTm came to 9.2 °C. Also, the IC50 in assay [2] turned out to be 0.23 µM. On to `Cc1cc2onc(C)c2cc1NS(=O)(=O)c1ccccc1Br`, for which the ΔTm in assay [1] was determined as 4.4 °C. In assay [2], the IC50 stood at 1.84 µM. In the case of `Cc1cc2onc(C)c2cc1NS(=O)(=O)C1CCCCC1`, the ΔTm in assay [1] amounted to 4.5 °C. In assay [2], the IC50 came to 2.24 µM. As to `Cc1noc2c(Br)cc(-c3nc4ccc(N5CCOCC5)cc4n3CC3CC3)cc12`, the shift in melting temperature (ΔTm) in assay [1] came to 6 °C. The IC50 in assay [2] amounted to 2.36 µM.

As to `Cc1noc2c(Br)cc(-c3nc4ccc(N5CCOC[C@@H]5C)cc4n3CC3CCCCC3)cc12`, in assay [1], the ΔTm is 7.2 °C. Moreover, in assay [2], the IC50 is 0.32 µM. Regarding `Cc1cc2onc(C)c2cc1NS(=O)(=O)c1cc(Cl)ccc1Cl`, the ΔTm in assay [1] came out at 5 °C. Further, in assay [2], the IC50 came out at 2.35 µM. Consider `CCCn1c(-c2ccc3onc(C)c3c2)nc2ccc(N3CCOCC3)cc21`, for which the shift in melting temperature (ΔTm) in assay [1] was found to be 6.5 °C. Further, the IC50 in assay [2] was determined as 1.37 µM. Regarding `COc1ccccc1S(=O)(=O)Nc1cc2c(C)noc2cc1C`, in assay [1], the thermal shift (ΔTm) came to 6.6 °C. For the same compound, the IC50 in assay [2] stood at 0.83 µM. With `CCS(=O)(=O)Nc1cc2c(C)noc2cc1C`, the ΔTm in assay [1] is 3 °C. In addition, the IC50 in assay [2] was found to be 5.3 µM. In assay [3], `CCOC(=O)C[C@@H]1N=C(c2ccc(Cl)cc2)c2cc(OC)ccc2-n2c(C)nnc21` gave an IC50 of 0.631 µM. As for `COc1ccc(Br)cc1S(=O)(=O)Nc1cc2c(C)noc2cc1OCC(=O)NCCN1CCOCC1`, the ΔTm in assay [1] stood at 4.8 °C. In assay [2], the concentration for half-maximal inhibition (IC50) amounted to 2.27 µM. As to `CCCS(=O)(=O)Nc1cc2c(C)noc2cc1C`, in assay [1], the ΔTm stood at 4.5 °C. The IC50 in assay [2] was determined as 2.47 µM. Regarding `COC(=O)c1ccccc1S(=O)(=O)Nc1cc2c(C)noc2cc1C`, in assay [1], the ΔTm is 3 °C. Also, in assay [2], the IC50 was 6.93 µM.

For `Cc1cc2onc(C)c2cc1NS(=O)(=O)c1ccc(F)cc1`, the shift in melting temperature (ΔTm) in assay [1] stood at 2 °C. Also, the IC50 in assay [2] stood at 9.82 µM. The corresponding values for `COc1ccc(C)cc1S(=O)(=O)Nc1cc2c(C)noc2cc1C` are 4.6 °C and 2.13 µM.
